Screening results: PubChem BioAssay, Broad Institute
Shown is part of a subset that was picked to be rich in hits.
YB-1 expression = YB-1 expression inhibition. U2OS, qRT-PCR YB-1 vs CDIP delta delta Cp, 16 h; active compounds read high; zero = DMSO, each unit about twofold. delta delta Cp (YB-1 minus CDIP) (no concentration beside the values). AID 434959. 30,000 tested, 0.37% active;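 active = delta delta Cp rounded down to an integer at or above 3, about 3 SD of DMSO wells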;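 also: higher means less YB-1 transcript or more CDIP transcript relative to DMSO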
INS-1E ATP HTS = preserves ATP levels in cytokine-treated INS-1E cells | 20,000 tested, 0.1% active | INS-1E cytokine-induced death, ATP luminescence, 48 h; normalised: neutral wells 0, positive control 100 | protection from cytokine-induced ATP loss, % at 10 µM;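 active = mean replicate protection from cytokine-induced ATP loss at least 50% and at least 75% of replicates each reaching 50%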
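Test system: INS-1E rat cells | Quantity: 8000 cells per well | Medium: Phenol-red-free RPMI with 5% fetal bovine serum | Reagent: Cytokine cocktail of IFN-γ, TNF-α and IL-1β | Doses: One compound concentration, pin transfer | Timing: 48 h co-treatment, 10 min post-lysis read | Technique: Luminescent ATP assay (CellTiter-Glo)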
T cruzi HTS = blocks T. cruzi growth inside host cells | intracellular Trypanosoma cruzi in host cells, plate reader | activity score (inhibition), % at 5.01 µM | 22,000 tested, 4.9% active | AID 651903; in the data active = activity score above about 55%;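 also: parasites and compound incubated about four days before reading; 0% = median of neutral control wells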
* hit, by the source's call; ? = inconclusive; · = no result given.

SMILES	YB-1 expression	INS-1E ATP HTS	T cruzi HTS
Cc1ccc(S(=O)(=O)Nc2ccc3c(c2)C(=O)N([C@H](C)CO)C[C@H](C)[C@H](CN(C)Cc2ccc(C(F)(F)F)cc2)O3)cc1	0.12	-18	69*
C[C@@H]1CN([C@@H](C)CO)C(=O)Cc2cc(NS(=O)(=O)c3ccc(F)cc3)ccc2O[C@@H]1CN(C)Cc1ccc(C(F)(F)F)cc1	0.017	-41	?
Nc1ncnc2c1ncn2C1OC(CO)[C@H](O)[C@@H]1S (stereo partly specified)	0.24	·	·
CCCC(O)C#Cc1cnc2c(c1)C(=O)N([C@H](C)CO)C[C@H](C)[C@H](CN(C)S(=O)(=O)c1ccc(F)cc1)O2 (stereo partly specified)	-0.18	·	18
CC(=O)N1C(=N)S/C(=C\c2cc3ccccc3nc2Sc2ccccc2)C1=O	0.13	·	·
C[C@H](CO)N1C[C@H](C)[C@H](CN(C)S(=O)(=O)c2ccc(F)cc2)Oc2ncc(C#Cc3ccc(C(F)(F)F)cc3)cc2C1=O	-0.23	·	85*
Cc1cc(O)c2c(c1)C(=O)C13C(C2=O)C(=O)C2C(O)C1C1C(O)C3C(=O)C3C(=O)c4c(O)cc(C)cc4C(=O)C321 (stereo unspecified)	-0.27	·	·
C[C@@H]1CN([C@@H](C)CO)C(=O)Cc2cc(NS(=O)(=O)c3ccc(F)cc3)ccc2O[C@@H]1CN(C)Cc1ccc(Oc2ccccc2)cc1	0.14	-25	75*
COc1ccc2c(OC)ccc3c2c1C=CC3=O	0.042	·	·
COc1ccc(CN(C)C[C@@H]2OCCCC[C@@H](C)Oc3ccc(NC(=O)Nc4cccc5ccccc45)cc3C(=O)N([C@H](C)CO)C[C@@H]2C)cc1	0.37	0	34
COc1cccc(NC(=S)N=S(C)(=O)c2ccccc2)c1 (stereo unspecified)	-0.39	·	·
C[C@H]1CN([C@@H](C)CO)C(=O)Cc2cc(NC(=O)Nc3ccc(F)cc3)ccc2O[C@@H]1CN(C)Cc1ccccc1	-0.005	0	11
Cc1ccc(COc2ccc(I)cc2)cc1	-0.03	·	·
O=C(Nc1ccccc1C(F)(F)F)C1c2ccccc2Oc2ccccc21	-0.21	·	·
CCOC(=O)c1cnn(-c2nc(C)cc(C)n2)c1N	-0.12	·	·
C[C@H](CO)N1C[C@H](C)[C@@H](CN(C)Cc2ccc(C(=O)Nc3ccccc3N)cc2)Oc2ccc(NC(=O)Cn3cnnn3)cc2C1=O	0.23	-11	69*
COc1ccc(NC(=O)Nc2cccc3c2O[C@@H](CN(C)Cc2ccc(C(=O)Nc4ccccc4N)cc2)[C@H](C)CN([C@H](C)CO)C3=O)cc1	-0.27	0	67*
O=C(O)CCNC(=O)Nc1ccccc1	-0.11	·	·
CCOC(=O)C(C)Oc1cc(O)c2c(=O)cc(-c3ccccc3)oc2c1 (stereo unspecified)	-0.65	·	·
COc1ccc2c(c1)c(C(=O)ON1C(=O)CCC1=O)c(C)n2C1CC1	3.8*	·	·
C[C@]12CC[C@H](O)CC1=CCC1C2CC[C@@]2(C)C1CC[C@@H]2C(=O)CO (stereo partly specified)	0.11	·	·
COc1ccc(NC(=O)Nc2ccc3c(c2)C(=O)N([C@H](C)CO)C[C@H](C)[C@@H](CN(C)Cc2ccc(C(F)(F)F)cc2)OCCCC[C@@H](C)O3)cc1	0.2	-16	63*
COc1ccc(Nc2ncnc3c2nnn3Cc2ccccc2Cl)c(OC)c1	-0.3	·	·
CCOC(=O)c1cnn(C(=O)Cc2cccc(OC)c2)c1N	5.2*	·	·
C[C@@H]1CN([C@H](C)CO)C(=O)CCCn2nncc2CO[C@H]1CN(C)S(=O)(=O)c1ccc(-c2ccccc2)cc1	0.12	2	-4
C[C@@H]1CCCCO[C@@H](CN(C)Cc2ccc(C(F)(F)F)cc2)[C@@H](C)CN([C@H](C)CO)C(=O)c2cc(NC(=O)Nc3ccc(F)cc3)ccc2O1	0.26	-4	79*
